Screening results: PubChem, several laboratories
UPR CHOP act: activators of apoptotic arm of unfolded protein response (CHOP); CHO-CHOP luciferase reporter, UPR activation, luminescence; percent of tunicamycin response over DMSO baseline; activation, % at 10 µM; hit rate 0.34% among 330,000;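 active means at 10 µM dose, activation of 40% or more, normalized to positive control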;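 further: 100% = tunicamycin at 10 µg/mL and 0% = DMSO alone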
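Test system: CHO CHOP reporter cells. Input: 500 CHO-CHOP cells per well. Medium: F12 with 10% FBS. Technique: luciferase luminescence. Measure: percent activation relative to tunicamycin control. Dosing: 10 µM compound, 0.5% DMSO. Timing: 16-18 h cell attachment, then 6 h compound exposure, 37 °C.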
UPR XBP1 act: activators of adaptive arm of unfolded protein response (XBP1); activation, % at 20 µM; CHO-XBP1 luciferase reporter, IRE1-XBP1 UPR activation, luminescence; percent of tunicamycin response, DMSO as zero; hit rate 0.33% among 330,000; AID 463104;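 active means versus positive control, 20 µM dose yields 30% or more activation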;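 further: 100% = tunicamycin at 10 µg/mL and 0% = DMSO only wells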
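Material: IRE1-XBP1 luciferase reporter CHO line / Quantity: one thousand reporter cells per well / Buffer or medium: F12 with 10% serum / Compound: 20 µM single concentration, DMSO 1% / Times: 6 h treatment, 37 °C / Detection: Steady-Glo luciferase glow luminescence, 10 min after reagent addition / Benchmarks: tunicamycin high, DMSO low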
CSC inhib: cancer stem cell inhibition. cancer stem cell-like cells viability, luminescence. inhibition, % at 7.5 µM. hit rate 1.1% among 300,000; in the data active means inhibition above about 75%; inconclusive means no clear call, values can overlap the other calls; tested in HMLE shEcad cells
Beta apoptosis: blocks beta cell apoptosis; INS-1E cytokine-induced death, ATP luminescence, 48 h; percent of positive-control rescue, neutral wells zero; hit rate 0.8% among 300,000; AID 435005; protection from apoptosis, % (test concentration not listed);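 active means Every replicate reaches about 75%, or at least half do and their mean reaches it too, limit read from the data; inconclusive means At least half of replicates reach the limit but their mean does not; inactive means Under half of replicates reach the limit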;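 further: 0% = cytokine-treated negative control wells and 100% = positive control rescue; higher means more ATP so stronger rescue from cytokine killing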
Mdm2-MdmX inh: disrupts the human Mdm2-MdmX interaction. O15151+Q00987. SaOS-2 split-luciferase Mdm2/MdmX complementation, luminescence. inhibition, % at 8 µM. hit rate 3% among 330,000. AID 485346;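 active means inhibition of at least 50% at 8 µM in the primary screen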
SKKanGAS inh: inhibitors of SKKanGAS S. pyogenes growth in kanamycin (SK-promoter or general growth effect); inhibition, % at 7.5 µM; hit rate 1.3% among 300,000; BacTiter-Glo, 6 h;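 active means mean replicate score, as percent of positive control median, at least 50; inconclusive means mean below 50 but one replicate at or above 50; inactive means mean and every replicate below 50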;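 further: strain carries kanamycin resistance gene driven by streptokinase promoter and grows in 40 µg/ml kanamycin; loss of luminescence reflects streptokinase promoter inhibition or plain growth inhibition; 0% = median of DMSO wells and 100% = positive control at its reference dose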
Mdm2-MdmX conf: human Mdm2/MdmX binding inhibition, confirmed; shares compounds with Mdm2-MdmX inh; luminescent assay; inhibition, % at 8 µM; hit rate 55% among 10,000; AID 489028; in the data active means inhibition above about 40%
FLuc counter: counter-screen for Mdm2/MdmX inhibitors: full-length luciferase; inhibition, % at 8 µM; hit rate 77% among 6,200; AID 504607; shares compounds with Mdm2-MdmX inh; SaOS-2 full-length luciferase counterscreen, luminescence;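 active means mean inhibition at 8 µM reaching about 37%, which flags the compound as non-specific, limit read from the data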;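 further: p53-null SaOS-2 cells with luciferase driven by a doxycycline-inducible promoter; compound on cells about two nights before reading with doxycycline added after day one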
The depositor's hits bear a star; ? = inconclusive; / = no result given. Hits are enriched below; roughly 4.8% of the tested compounds scored in any of these assays.

SMILES	UPR CHOP act	UPR XBP1 act	CSC inhib	Beta apoptosis	Mdm2-MdmX inh	SKKanGAS inh	Mdm2-MdmX conf	FLuc counter
COc1c(OC(C)=O)ccc(/C=C/c2ccc3cccc(OC)c3n2)c1[N+](=O)[O-]	7	6	/	/	-7	6	/	/
CSc1ccc2c(c1)C(N1CCN(C)CC1)Cc1ccccc1S2 (stereo unspecified)	2	2	?	-4	69*	11	29	/
CC(C)=CCc1c(O)cc(O)c2c(=O)c3c(CC=C(C)C)c(O)ccc3oc12	1	18	-5	28	94*	106*	29	/
O=C1N/C(=N\N=C\c2cccs2)SC1Cc1ccc(Cl)cc1Cl (stereo unspecified)	1	2	39	-5	74*	13	51*	70*
CC1(C)CC(=O)C2=C(C1)N1C(=C(C#N)C2c2ccccc2Cl)N=C(N)c2ccccc21 (stereo unspecified)	0	2	1	9	43	4	/	/
O=C(/C=C\c1ccco1)Nc1nc(-c2ccccc2)cs1	1	1	/	/	-27	-5	/	/
CN(C)CCNc1ncnc2c1sc1nc(-c3ccccc3)c3c(c12)CCCC3	6	6	52	13	100*	19	70*	41*
CCN1C(=O)/C(=C\c2ccc(-c3cccc(C(=O)OC)c3)o2)SC1=Nc1ccc(C(=O)O)cc1	-2	4	-8	-5	30	46	/	/
O=C(CSc1n[nH]c(-c2ccccn2)n1)Nc1cccc(Cl)c1	-1	-3	1	0	60*	-7	53*	40*
COc1ccc(-c2[nH]ncc2-c2ccc(Cl)cc2)c(O)c1	-1	-1	26	0	44	23	/	/
COCCN(Cc1nc2ccccc2c(=O)[nH]1)C(=O)COc1ccccc1-c1ccccc1	0	-2	/	/	53*	/	43*	86*
c1cncc(CNc2ncnc3ccc(-c4ccoc4)cc23)c1	-3	-1	-2	-11	70*	/	69*	51*
O=C(c1ccc2c(Cl)c3c(nc2c1)CCCC3)N1CCN(c2ccc(F)cc2)CC1	4	1	/	-4	42	32	/	/
Cc1sc2ncn(CC(=O)NCCCC(=O)Nc3ccc(C(C)C)cc3)c(=O)c2c1C	1	-1	17	10	82*	6	43*	29
CC(C)COc1ccc(C(=O)Nc2sc3c(c2C(=O)O)CC(C)(C)OC3)cc1	6	0	/	-6	51*	34	47*	82*
Cc1ccc(C(C(=O)NCc2ccco2)N(C(=O)CNC(=O)c2cccs2)c2c(C)cccc2C)cc1 (stereo unspecified)	5	19	3	36	52*	10	53*	65*
CC(NCc1ccc(-c2ccccc2)cc1)C(O)c1ccccc1 (stereo unspecified)	2	2	63	8	82*	4	63*	64*
COC(=O)c1cc(-c2cccc([N+](=O)[O-])c2)c2c(=O)[nH]c(=O)n(C)c2n1	0	25	2	1	37	1	/	/
O=[N+]([O-])c1cc(C(F)(F)F)cc([N+](=O)[O-])c1NCCNC(=S)Nc1ccc(Cl)c(Cl)c1	-1	5	107*	/	90*	102*	46*	55*
COc1cc2c(cc1NC(=O)CN(C)Cc1ccc(OC)c(OC)c1)oc1ccccc12	2	-4	/	11	51*	14	59*	58*
N#Cc1c(Cl)nsc1NC(=O)c1ccccc1	2	7	46	78*	76*	22	52*	71*
Cc1cc([N+](=O)[O-])ccc1NC(=O)CCC(=O)N1CCCC1	-1	-2	-12	-5	-38	-5	/	/
Cc1cccc(C(=O)OCC(=O)c2ccc(CC(=O)N3CCOCC3)s2)c1C	1	0	/	/	4	/	/	/
COc1ccc(-c2oc3ncnc(NCCN4CCOCC4)c3c2-c2ccc(OC)cc2)cc1	4	9	34	41	80*	28	37	/
CCOc1ccccc1N(CC(=O)NC1CCCCC1)S(=O)(=O)c1ccccc1	1	-2	/	9	6	1	/	/
SMILES	UPR CHOP act	UPR XBP1 act	CSC inhib	Beta apoptosis	Mdm2-MdmX inh	SKKanGAS inh	Mdm2-MdmX conf	FLuc counter
COc1ccc(C(=O)Nc2nc(-c3cccs3)cs2)cc1	5	11	13	-5	-65	6	/	/
COc1ccc(S(=O)(=O)NCC(=O)N(Cc2ccco2)C(C(=O)NC(C)(C)C)C(C)C)cc1 (stereo unspecified)	-2	2	/	-4	-23	0	/	/
CCCc1c(NC(=O)Nc2ccc(F)cc2)cnn1-c1ccc(Cl)cc1	-2	1	25	2	61*	30	32	/
Cc1ccccc1OCc1nc(-c2ccc(NC(=O)c3ccco3)cc2)no1	2	-1	27	7	-14	/	/	/
CC[C@]12c3[nH]c4cc(CCC(=O)N(C)C)ccc4c3CCN1C(=O)[C@@H](CC(=O)NCCCn1ccnc1)C[C@@H]2C(=O)N1CCN(C(=O)c2ccco2)CC1	1	-1	/	/	15	/	/	/
c1ccc(CCc2nn3c(-c4ccncc4)nnc3s2)cc1	-1	5	/	/	69*	-1	59*	34
COc1cc(/C=N/Nc2ccccc2)ccc1O	4	1	41	-1	-27	10	/	/
O=C(NCCc1ccc(Cl)cc1)C1CCC(CNc2nc(=S)[nH]c3ccccc23)CC1 (stereo unspecified)	-1	27	47	60	67*	5	35	61*
Cc1nc(Sc2ccc(Br)cc2)c(C#N)c(C)c1[N+](=O)[O-]	1	11	83*	0	53*	-20	32	/
Cc1ccc(Cl)cc1N1CCN(C(=O)c2noc(C)c2[N+](=O)[O-])CC1	0	-5	/	/	75*	8	76*	60*
Cc1ccc(-c2nc3cccnc3o2)cc1NC(=O)COc1ccc(Cl)cc1C	4	2	-13	64	85*	5	19	/
COc1ccc(OCc2cc(=O)c3ccc4c(c3o2)C=CC(C)(C)O4)cc1OC	1	0	15	-9	11	/	/	/
COC(=O)c1nn(-c2ccc(OC)cc2)c(=O)cc1O	1	-3	14	-5	-5	4	/	/
N#CC1(NC(=O)Cn2ncc(Cl)c(Cl)c2=O)CCCCC1	28	1	-9	-13	98*	-12	83*	30
